Each structure is given as a SMILES string.

Series [1] has as its target T1, Nox2 (Homo sapiens, UniProt P04839).
T1 sequence (P04839 2-570 limits assumed): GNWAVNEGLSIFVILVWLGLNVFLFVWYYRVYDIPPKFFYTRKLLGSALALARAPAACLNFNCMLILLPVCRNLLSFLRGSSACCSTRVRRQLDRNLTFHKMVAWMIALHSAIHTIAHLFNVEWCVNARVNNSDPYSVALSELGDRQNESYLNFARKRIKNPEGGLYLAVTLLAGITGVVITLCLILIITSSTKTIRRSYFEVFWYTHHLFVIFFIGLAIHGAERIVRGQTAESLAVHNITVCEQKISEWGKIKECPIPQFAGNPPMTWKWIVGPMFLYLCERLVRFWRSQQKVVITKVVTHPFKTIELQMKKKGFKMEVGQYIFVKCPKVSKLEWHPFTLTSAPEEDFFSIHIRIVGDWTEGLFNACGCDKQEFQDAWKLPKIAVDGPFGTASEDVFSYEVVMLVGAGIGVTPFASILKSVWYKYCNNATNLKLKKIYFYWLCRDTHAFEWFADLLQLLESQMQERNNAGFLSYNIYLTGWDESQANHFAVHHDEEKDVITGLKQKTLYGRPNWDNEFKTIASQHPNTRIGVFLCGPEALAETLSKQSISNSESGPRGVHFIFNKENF
T1 sequence (P13498 2-195 partner limits assumed): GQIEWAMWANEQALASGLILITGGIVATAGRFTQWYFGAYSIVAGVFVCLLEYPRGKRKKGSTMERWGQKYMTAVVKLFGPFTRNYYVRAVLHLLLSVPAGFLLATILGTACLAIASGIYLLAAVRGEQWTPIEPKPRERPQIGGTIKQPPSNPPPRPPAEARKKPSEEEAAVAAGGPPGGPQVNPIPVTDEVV
Description: Cell-free Nox2 activity in lysed COS-Nox2 cells. As to conditions: 6.3 μM compound; COS-Nox2 cell lysate, 130 μM LiDS, 180 μM NADPH. In kind it is biochemical. In outline:
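Cell-free system: COS-Nox2 cell lysate is preincubated with test compound for 15 min at 25 °C. Subunits are assembled with 130 μM LiDS, and the reaction is started with 180 μM NADPH. O2•− is measured as the initial linear rate of SOD-inhibitable cytochrome C reduction, in nmol O2•− per min per 10^7 cell equivalents.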

Series [2] relates to cell viability. Kind of series: CytoTox-Glo cell viability assay. In kind it is cell-based. The settings on record: only at the highest concentration tested.
The target in series [3] is T1, Nox2. Description: L-012 chemiluminescence assay of O2•− generation in whole COS-Nox2 cells. In kind it is cell-based. In outline:
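Stable Nox2-transfected COS cells, stimulated with 5 μM PMA; O2•− is detected by L-012 chemiluminescence. The primary screen of library compounds ran at 100, 50, 25 and 12.5 μM. Follow-up concentration–response data are expressed as % of vehicle control (mean ± SEM of 3–7 independent experiments), and IC50 is extrapolated from the curve slope.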

Series [4] concerns the target T2, Nox4 (Homo sapiens, UniProt Q9NPH5).
T2 sequence (Q9NPH5 1-578): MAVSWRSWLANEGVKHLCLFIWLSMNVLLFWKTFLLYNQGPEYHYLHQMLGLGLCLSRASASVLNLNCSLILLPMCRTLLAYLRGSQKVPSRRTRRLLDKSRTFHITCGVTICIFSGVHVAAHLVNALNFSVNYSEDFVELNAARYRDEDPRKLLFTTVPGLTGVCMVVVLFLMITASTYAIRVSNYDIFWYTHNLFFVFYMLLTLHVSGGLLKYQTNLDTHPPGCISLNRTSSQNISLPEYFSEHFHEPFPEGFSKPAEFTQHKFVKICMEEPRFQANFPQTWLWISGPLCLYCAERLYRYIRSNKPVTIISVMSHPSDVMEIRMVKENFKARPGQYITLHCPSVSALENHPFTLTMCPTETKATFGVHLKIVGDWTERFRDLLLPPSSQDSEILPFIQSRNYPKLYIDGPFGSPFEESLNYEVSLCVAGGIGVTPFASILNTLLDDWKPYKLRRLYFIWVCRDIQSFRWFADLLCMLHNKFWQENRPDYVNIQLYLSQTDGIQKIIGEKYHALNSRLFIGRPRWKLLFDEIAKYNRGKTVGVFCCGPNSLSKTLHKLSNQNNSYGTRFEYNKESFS
T2 sequence (P13498 2-195 partner limits assumed): T1 sequence (P13498 2-195 partner limits assumed)
Description: Amplex Red assay of constitutive Nox4 activity. In kind it is cell-based. As to conditions: for Nox4 activity (in words): Amplex Red, COS-Nox4 cells. In short, it runs like this:
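Transiently transfected COS-Nox4 cells, unstimulated (constitutive activity), pretreated with various test compound concentrations for 15 min. The initial rate of H2O2 production is read by Amplex Red fluorescence. Results are given as % of vehicle control, mean ± SEM of 3–7 independent experiments; IC50 comes from the concentration–response curve.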

In series [5] the target is T3, Nox1 (Homo sapiens, UniProt Q9Y5S8).
T3 sequence (Q9Y5S8 1-564): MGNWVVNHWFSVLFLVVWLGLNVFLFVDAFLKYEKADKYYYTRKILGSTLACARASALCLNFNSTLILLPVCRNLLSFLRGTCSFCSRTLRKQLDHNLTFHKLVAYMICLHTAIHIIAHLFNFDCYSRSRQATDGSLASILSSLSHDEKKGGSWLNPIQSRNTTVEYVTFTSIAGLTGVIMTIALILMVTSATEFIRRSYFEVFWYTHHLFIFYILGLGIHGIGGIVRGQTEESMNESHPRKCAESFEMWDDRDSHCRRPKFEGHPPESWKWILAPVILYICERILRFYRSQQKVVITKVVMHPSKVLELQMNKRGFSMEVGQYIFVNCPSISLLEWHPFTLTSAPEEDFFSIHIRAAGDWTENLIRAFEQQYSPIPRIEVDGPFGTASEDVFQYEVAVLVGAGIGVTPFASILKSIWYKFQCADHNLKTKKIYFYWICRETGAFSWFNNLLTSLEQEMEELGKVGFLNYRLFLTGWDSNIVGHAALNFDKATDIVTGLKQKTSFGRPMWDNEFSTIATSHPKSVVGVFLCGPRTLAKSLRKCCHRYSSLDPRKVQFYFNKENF
T3 sequence (P13498 2-195 partner limits assumed): T1 sequence (P13498 2-195 partner limits assumed)
In kind it is cell-based. As to conditions: for Nox1 activity (in words): summary of Table 1.

In series [6] the target is T4, Nox5 (Homo sapiens, UniProt Q96PH1).
T4 sequence (Q96PH1 1-765): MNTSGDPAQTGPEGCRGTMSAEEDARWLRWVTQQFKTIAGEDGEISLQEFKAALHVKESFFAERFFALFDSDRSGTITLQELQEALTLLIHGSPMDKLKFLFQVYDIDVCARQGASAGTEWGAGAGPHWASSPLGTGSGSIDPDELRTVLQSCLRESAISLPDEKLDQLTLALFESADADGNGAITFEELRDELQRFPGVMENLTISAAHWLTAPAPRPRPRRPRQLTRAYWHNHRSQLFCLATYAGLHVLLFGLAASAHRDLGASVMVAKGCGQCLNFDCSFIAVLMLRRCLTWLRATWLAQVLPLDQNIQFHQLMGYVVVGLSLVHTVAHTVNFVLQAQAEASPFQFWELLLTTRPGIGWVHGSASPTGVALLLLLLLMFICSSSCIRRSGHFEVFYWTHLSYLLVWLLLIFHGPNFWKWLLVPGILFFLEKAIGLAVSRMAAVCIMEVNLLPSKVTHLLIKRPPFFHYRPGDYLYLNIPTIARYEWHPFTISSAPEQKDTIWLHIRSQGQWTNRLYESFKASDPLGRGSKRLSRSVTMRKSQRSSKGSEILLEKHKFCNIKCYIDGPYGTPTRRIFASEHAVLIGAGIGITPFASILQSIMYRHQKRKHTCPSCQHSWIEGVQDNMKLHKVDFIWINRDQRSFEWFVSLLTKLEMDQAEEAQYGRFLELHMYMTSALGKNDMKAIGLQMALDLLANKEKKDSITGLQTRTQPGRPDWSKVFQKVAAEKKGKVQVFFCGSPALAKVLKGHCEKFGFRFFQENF
Kind of series: L-012 assay of Nox5 activity in HEK-Nox5 cells. In kind it is cell-based. The settings on record: summary of Table 1.

For series [7], the target named is T1, Nox2. Kind of series: Amplex Red assay of ROS generation in whole COS-Nox2 cells. The format is cell-based. In outline: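 Whole COS-Nox2 cells stimulated with 5 μM PMA, with SOD added to convert O2•− to H2O2. H2O2 is read by Amplex Red fluorescence across a concentration range of test compound. Activity is expressed as % of vehicle control, as mean ± SEM of 3–7 independent experiments; IC50 is derived from the concentration–response curve.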

With `C=C(C)C[C@@H]1N[C@H]2CC(C)(C)[C@@H]1c1c(Br)cccc12` [Compound 7], the “LiDS-stimulated O2•− generation” value in series [1] is “almost non-stimulated levels”. Moreover, in series [2], the “Effect on cell viability” value is reported as “effect on cell viability”.
The IC50 is the midpoint of a concentration-inhibition curve. In the case of `C=C(C)C[C@@H]1N[C@H]2CC(C)(C)[C@@H]1c1ccccc12` [Compound 8], the “Activity in primary screen” value in series [3] (UPCMLD library screen at 100, 50, 25, and 12.5 μM, L-012, COS-Nox2 cells) is “inactive”. The compound also displayed an IC50 in series [4] greater than 100 µM.
The compound `C=C(C)C[C@H]1[C@H]2c3c(Br)cccc3[C@H](CC2(C)C)N1Cc1ccnc2ccccc12` [Compound 11b] yielded an IC50 in series [4] greater than 100 µM.
In series [4], `C=C(C)C[C@H]1[C@H]2c3c(Br)cccc3[C@H](CC2(C)C)N1Cc1c[nH]c2ccccc12` [Compound 11c] came in with an IC50 greater than 100 µM.
With `C=C(C)C[C@H]1[C@H]2c3c(Br)cccc3[C@H](CC2(C)C)N1CCCCC` [Compound 11g], the “Nox1 activity (in words)” value in series [5] is recorded as “virtually no effect”. Also, the “Nox4 activity (in words)” value in series [4] is listed as “virtually no effect”. In series [6], the “Nox5 activity (in words)” value is “virtually no effect”.
On to `C=C(C)C[C@H]1[C@H]2c3c(Br)cccc3[C@H](CC2(C)C)N1Cc1cccs1` [Compound 11h], for which the “Nox1 activity (in words)” value in series [5] is “virtually no effect”. Moreover, in series [4], the IC50 was greater than 100 µM and the “Nox4 activity (in words)” value is reported as “virtually no effect”. The “Nox5 activity (in words)” value in series [6] was “virtually no effect”.
As for `C=C(C)C[C@H]1[C@H]2c3c(-c4ccc(Cl)c(Cl)c4)cccc3[C@H](CC2(C)C)N1Cc1ccc2c(c1)OCO2` [Compound 12b], in series [4], the concentration for half-maximal inhibition (IC50) was greater than 100 µM.
Regarding `C=C(C)C[C@@H]1N[C@H]2CC(C)(C)[C@@H]1c1c(-c3cccnc3)cccc12` [Compound 12d], the IC50 in series [7] and in series [3] was greater than 100 µM each time.
As to `CC(C)C[C@@H]1N[C@H]2CC(C)(C)[C@@H]1c1c(Br)cccc12` [Compound 13], in series [3] (text summary of Table 1 (Amplex Red and L-012 assays)), the “Nox2 inhibitory activity (in words)” value is on record as “retained inhibitory activity”. Further, in series [5], the “Nox1 activity (in words)” value is “retained inhibitory activity”. The “Nox5 activity (in words)” value in series [6] was “retained inhibitory activity”. The “Effect on cell viability” value in series [2] is on record as “effect on cell viability”.
In series [5], `C=C(C)C[C@H]1[C@H]2c3c(Br)cccc3[C@H](CC2(C)C)N1S(C)(=O)=O` [Compound 14a] gave an IC50 greater than 100 µM.
`C=C(C)C[C@H]1[C@H]2c3c(Br)cccc3[C@H](CC2(C)C)N1S(=O)(=O)c1ccc(F)cc1` [Compound 14b] showed an IC50 in series [4] greater than 100 µM.

Source of the values: article PMC3897123 (MedChemComm, 2013).
